The values that follow come from PubChem BioAssay AID504382 (The Scripps Research Institute Molecular Screening Center, 2011).

The structures appear in SMILES notation. The campaign covered roughly 2,500 compounds. About 460 (18%) were called active. A selection follows. Unmarked numbers belong to inactive results.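 Rule for the calls: active = mean activation above a cutoff of low control average plus 3 SD from the earlier screen (cut at about 12% in these data); inactive = the rest.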

This assay in a line: compound fluorescence interference without thin filaments, confirmation, artefact control for cardiac RTF calcium sensitizer project, biochemical (AID 504382). The following applies: IANBD fluorescence interference counterscreen, buffer, EC20 Ca2+; at 7.2 µM; hits give high values; scaled: EC20 calcium 0, EC100 calcium 100. Put shortly:
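Doses – one dose of 7.2 µM, 0.7% DMSO · Buffer or medium – MOPS/KCl/MgCl2/EGTA/NTA/DTT buffer, pH 7.2 · Probe or stimulus – Ca2+ fixed at EC20, 0.472 mM · Measured by – fluorescence intensity, excitation 480 nm, emission 540 nm · Read-out – fluorescence interference versus control range · Timing – 15 min compound exposure at 25 °C · Replication – triplicate wells per compound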
(In general: A counterscreen serves to expose hits that act by an unwanted route or on another target.)
Turning to `CC1=C/C(=C\C=C(C#N)C#N)N(C)c2ccccc21`, the fluorescence artifact activation is 0.3%. For `COc1cc(NC(=O)CSc2nc3ccccc3n2-c2ccccc2)c(C)cc1[N+](=O)[O-]` the value was 0.03%; for `COc1ccc2noc3c2c1C(=O)c1ccccc1-3`, 0.01%. With `Brc1ccc(C2=CC(c3ccco3)n3ncnc3N2)cc1` (configuration not stated), the fluorescence artifact activation was 0.04%. For `Cc1cccc(/C=N/n2c(-c3ccncc3)n[nH]c2=S)c1` the value was 7.13%; for `CCn1c(C)c(CCC(=O)O)c(=O)n2nc(-c3ccccc3OC)cc12`, 0.2%; for `C/C=C/c1ccc(OCCCNCC(C)O)c(OC)c1` (configuration not stated), 112% (active).

On to `CCC(=O)Nc1ccc2c(c1)nc(CCN1CCN(C)CC1)n2C`, for which the fluorescence artifact activation was 20.2% (active). For `COc1ccc2c(n1)Sc1nc3ccccc3nc1N2` the value was 0.01%. Turning to `COC(=O)c1ccccc1NC(=O)[C@@H]1CCC(=O)N1C1OC(=O)c2c1ccc(OC)c2OC` (some centres not stated), the fluorescence artifact activation was 0.09%.

For the compound `Nc1ccc2c3c(cccc13)-c1ccccc1-2`, the fluorescence artifact activation was 0.02%. `O=C1CCN2C=Nc3cccc4ccc1c2c34`: the fluorescence artifact activation is -0.03%. The same measure for `Cc1ccc(C)c(C(=O)CSc2n[nH]c(C(C)C)n2)c1`: 18.7% (active); for `COc1ccc(CCNC(=O)c2ccccc2OCc2c(C)noc2C)cc1`: -0.02%; for `CCN(CC)c1ccc2cc(S(=O)(=O)c3ccc(C)cc3)c(=O)oc2c1`: 9.02%.

For `CC(/C=N/Nc1ccc2nncn2n1)=C\c1ccccc1`, the fluorescence artifact activation was 12.9% (active). For `CCCNC(=O)c1ccc(N2CCC3(CC2)CC(c2cccc(Br)c2)=NO3)c(NC(=O)c2cccc(C)c2)c1` the value was 3.63%. For `COC(=O)c1ccc(NC(=O)c2snnc2-c2ccccc2)cc1` the value was 1.82%; for `COc1ccc(-c2onc3ccc(C(C)=O)cc23)cc1`, 5.91%. For `O=C(N/N=C/c1cc(Cl)cc(Cl)c1O)c1ccncc1` the value was 2.37%.

As for `COc1ccc(N2C(N)=NC(N)=NC2(C)C)cc1`, the fluorescence artifact activation was -0.01%.

On to `O=C1c2ccccc2C(=O)N1c1ccc(Cc2ccncc2)cc1`, for which the fluorescence artifact activation is 5.28%. For `COc1ccc(/C=C2\SC(=O)N(CCC(=O)N3CCN(C)CC3)C2=O)cc1`, the fluorescence artifact activation was -0.03%. On to `CCC(=O)Nc1nc2c(c(=O)[nH]1)CCCC2`, for which the fluorescence artifact activation is 0.02%. Take `O=C(COc1ccc(Cl)cc1[N+](=O)[O-])N1CCCCCC1`: the fluorescence artifact activation is 0.34%.

On to `C[n+]1ccc(/C=C/c2c[nH]c3ccccc23)cc1`, for which the fluorescence artifact activation is 57.3% (active).

With `Cc1c2ccccc2nc2c(F)c(N(C)C)c(F)c(F)c12`, the fluorescence artifact activation was 0.16%. The same measure for `COc1ccc(C(=O)c2ccsc2N)cc1`: 3.39%; for `COc1cc(OC)c(OC)cc1/C=C1/Cc2ccccc2C1=O`: -0.02%. For `O=C1/C(=C/c2ccc(Br)cc2)Oc2cc(O)ccc21` the value was 17.9% (active); for `O=C(Cn1c(=O)oc2cc(S(=O)(=O)N3CCCC3)ccc21)N1CCc2ccccc2C1`, 0.09%; for `CC(=O)Nc1ccc(SCC(=O)NNC(=O)CN(C)S(=O)(=O)c2ccc(C)cc2)cc1`, 70.4% (active). The same measure for `CC(C)(C)NC(=O)CSc1nnc(-c2ccccn2)n1-c1ccccc1`: 0.09%; for `CCCNC(=O)Cn1c(=O)/c(=C/c2ccc(-c3ccc([N+](=O)[O-])cc3)o2)s/c1=C\C(=O)C(C)(C)C`: 10.3%; for `Cc1cc(N2CCN(c3nc(-c4ccc([N+](=O)[O-])cc4)cs3)CC2)c2ccccc2n1`: 3.28%.

Take `O=C(NCCc1ccccc1)C1CCN(c2ncccn2)CC1`: the fluorescence artifact activation is 0.16%. Turning to `O=C(Nc1ccc(F)cc1)OCCN1CCN(Cc2ccccc2)CCC1=O`, the fluorescence artifact activation is -0.08%. For `Cc1ccc(S(=O)(=O)c2cc(C#N)c(=O)[nH]c2N)cc1` the value was 6.68%; for `Cn1cc(C2=C(c3ccc(Cl)cc3Cl)C(=O)NC2=O)c2ccccc21`, 12.7% (active). On to `CN1CC=C2C(C#N)=C(N)C(C#N)(C#N)[C@H](c3cccs3)[C@H]2C1`, for which the fluorescence artifact activation was 0.05%. The same measure for `C=CCNC(=O)NC(=O)COC(=O)CC(NC(N)=O)c1ccc(Cl)cc1` (configuration not stated): 50.5% (active); for `COC1=CC2(O)CCCC2=CC1=O` (configuration not stated): 0.15%.

As for `O=C(NCc1ccco1)c1cccc2c1C(=O)c1ccc(N3CCC(Cc4ccccc4)CC3)cc1S2(=O)=O`, the fluorescence artifact activation is 24.3% (active).

`O=C(CNC(=O)c1cccc(Cl)c1)N/N=C/c1cccnc1`: the fluorescence artifact activation is 0.03%.

`CN(C)c1ccc(/C=C(\C#N)C(=O)Nc2nc3c(s2)CCN(Cc2ccccc2)C3)cc1`: the fluorescence artifact activation was 0.06%.

With `Cc1cc(C(=O)O)ccc1-c1ccc(/C=C2\SC(=O)N(CC(=O)Nc3ccc4c(c3)OCO4)C2=O)o1`, the fluorescence artifact activation was 0.42%. Consider `COC(=O)Cn1c(C)c(/C=C/c2cc[n+](C)cc2)c2ccccc21`, for which the fluorescence artifact activation is 0.1%.

Turning to `O=C1NC(=NCc2ccccc2)S/C1=C\c1ccccc1`, the fluorescence artifact activation was 14.6% (active). For `Cc1ccnc2nc(C(=O)OCC(=O)NCCc3ccccc3)nn12` the value was 7.51%; for `Cc1cc(S(=O)(=O)NC(C)C)ccc1OCC(=O)NCc1ccccc1`, 0.08%.

With `CCOC(=O)c1ccc(N=c2sc(C(=O)OC)cc(=O)n2CCCN2CCOCC2)cc1`, the fluorescence artifact activation was -0.02%. In the case of `CCOc1ccc(CN2CCN(C/C=C/c3ccc(OC)cc3)CC2CCO)cc1` (configuration not stated), the fluorescence artifact activation was 0.09%. The same measure for `O=c1cc2c(c(-c3ccccc3)n1Cc1ccccc1)[C@H](CCO)NC2`: 0.32%. The same measure for `CCCN(CCC)c1nc2c(C)cccn2c(=O)c1/C=C1/SC(=S)N(Cc2ccco2)C1=O`: 0.05%; for `C=CCNC(=S)N(CC=C)C1CCS(=O)(=O)C1` (configuration not stated): 0.07%; for `C=CCn1c(=O)[nH]c2nc3cc(N=CN(C)C)c(C)cc3nc2c1=O`: 16.2% (active).

For `O=C(NCc1cccc(C(F)(F)F)c1)c1cccc(S(=O)(=O)NCc2ccccc2)c1`, the fluorescence artifact activation is 0.02%. The same measure for `O=C(Nc1cc2c3c(c1)CC(=O)N3CCC2)C1CC1`: 0.03%; for `CCn1cc(Cl)c(C(=O)NNC(=O)CCn2cc([N+](=O)[O-])cn2)n1`: -0.04%; for `COc1ccccc1NC(=O)CC(=O)CSc1nnc(-c2ccc(C)cc2)n1-c1ccccc1`: -0.03%. The same measure for `CCn1c(CNc2ccc(C(=O)O)cc2)nc2ccccc21`: -0.08%. The same measure for `Cc1cc(Cl)ccc1OCC(=O)Nc1nc(-c2cccs2)cs1`: 0.04%. Consider `O=C(COC(=O)C1(c2ccc(F)cc2)CCCC1)N1CCN(C(=O)c2ccco2)CC1`, for which the fluorescence artifact activation is 0%. The same measure for `CC1CN/C(=C\C(=O)c2ccc(Br)cc2)C(=O)N1` (configuration not stated): -0.09%; for `COc1ccc(C2C(C#N)=C(N)N(c3cccnc3)C3=C2C(=O)CCC3)cc1Cn1cc([N+](=O)[O-])cn1` (configuration not stated): 4.77%. The same measure for `COC1C/C(=N\O)C2OC(c3ccccc3)OCC2O1` (configuration not stated): 0.43%. For `CCN1/C(=C/c2ccc3cc(C)cc(C)c3[n+]2CC)Sc2cc(C)ccc21` the value was 0.44%. For the compound `C/C(=N\Nc1ccc([N+](=O)[O-])cc1[N+](=O)[O-])c1cccnc1`, the fluorescence artifact activation was 0.07%. For `COc1ccc(-n2c(C)cc(/C=C3\SC(=S)NC3=O)c2C)cc1`, the fluorescence artifact activation is -0.04%. For `CCCN1C(=O)c2ccccc2NC1c1ccc(O)c(OCC)c1` (configuration not stated), the fluorescence artifact activation is 2.14%. Regarding `CCc1ccc(C(C)NC(=O)c2ncn[nH]2)cc1` (configuration not stated), the fluorescence artifact activation was 2.22%. For `CC(C)=CCC/C(C)=C/Cc1c(O)ccc(C(=O)/C=C/c2ccc(O)cc2)c1O` the value was 177% (active); for `Nc1nc(SCC(=O)Nc2ccc(Cl)cc2)[nH]c(=O)c1-c1ccccc1`, 0.2%. Take `O=c1[nH]c(-[n+]2ccccc2)c(/C=N/NC([S-])=Nc2ccccc2)s1`: the fluorescence artifact activation is 0.03%.

For `Cc1ccc(CNc2cccnc2)cc1`, the fluorescence artifact activation was 0.43%. The same measure for `CC(=O)Nc1sc(/C(C#N)=C\c2cccc(Cl)c2)nc1-c1ccc(C)cc1`: 16.5% (active); for `CCOC(=O)C1(Cc2cccc(OC)c2)CCN(Cc2ccon2)CC1`: 1.14%; for `COc1cc(C2C=C(c3cccs3)Nc3ncnn32)cc(OC)c1OC` (configuration not stated): 0.2%.

Turning to `COc1ccc(/C=N/NC(=O)c2cccnc2)cc1CN1CCOCC1`, the fluorescence artifact activation was 6.25%. With `C=CCN1C(=O)[C@@H]2Cc3c([nH]c4ccccc34)C(c3ccc(O)cc3)N2C1=S` (some centres not stated), the fluorescence artifact activation was -0.05%. As for `O=c1c2ccccc2nc2n1CCCN2`, the fluorescence artifact activation is 2.97%. The same measure for `COc1ccc2nc(C)c3cc(C)oc3c2c1`: 8.29%; for `CN1CCc2c(sc3nc(SCC(N)=O)n(-c4ccccc4)c(=O)c23)C1`: -0.02%. For `COC(=O)c1ccc(S(=O)(=O)N(CCO)Cc2ccccc2)n1C` the value was -0.01%; for `Cc1nc2oc(C(=O)c3ccccc3)c(N)c2c2c1COC(C)(C)C2`, 233% (active); for `COc1cc(/C=C/C(O)=C/C(=O)/C=C/c2ccc(O)cc2)ccc1O`, 0.51%. For `O=C(NC1CC1)c1cccc2c1C(=O)c1ccc(N3CCC(Cc4ccccc4)CC3)cc1S2(=O)=O` the value was -0.05%; for `COc1cccc(/C(O)=C/c2nc3ccc(C(=O)NCCc4cccc(C)c4)cc3[nH]c2=O)c1`, 0.04%. Consider `NC(=O)c1c(NC(=O)c2ccccc2)sc2c1CCN(Cc1ccccc1)C2`, for which the fluorescence artifact activation is 37.1% (active). Consider `CCOc1ccc(C(=O)NCC(=O)N2CCC3CCCCC3C2)cc1OCC` (configuration not stated), for which the fluorescence artifact activation was 59.4% (active). For `CC(C)CN1CCC(C(=O)N2CCN(c3ccccc3F)CC2)CC1` the value was -0.02%; for `CC1=NN(C(=O)c2ccccc2-n2cccc2)C(O)(C(F)(F)F)C1` (configuration not stated), 0.1%.
